Values after ≈ are worked out from the molar mass of the structure shown.

One test relates to Proteus vulgaris. Kind of test: Antibacterial activity against Proteus vulgaris ATCC 13315 after 24 hrs by browth microdilution assay. Type of test: functional. The gist of the method:
(§1)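 Broth microdilution per CLSI. Colonies suspended in 0.9% saline and adjusted to McFarland 0.5. Compounds dissolved in DMSO, diluted with distilled water to 100, 50, 25, 12.5, 6.25 and 3.125 µg/ml, with DMSO as negative control. Gentamycin (Gram-negative) and amikacin (Gram-positive) served as reference drugs. Incubation at 37 °C for 24 h. MIC taken as the lowest concentration preventing visible growth.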
(Dilution methods test growth across graded concentrations, often in twofold steps.)

Another test relates to Enterobacter cloacae. Kind of test: Antibacterial activity against Enterobacter cloacae ATCC 13047 after 24 hrs by browth microdilution assay. Type of test: functional. In a few lines: as §1
Another test relates to Pseudomonas aeruginosa. Nature of the test: Antibacterial activity against Pseudomonas aeruginosa ATCC 27853 after 24 hrs by browth microdilution assay. Type of test: functional. In a few lines:
as §1

The test system of a further test is HeLa. Nature of the test: Cytotoxicity against human HeLa after 24 hrs by MTT assay. The class given is functional, cell-based. In a few lines: (§2)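 Cells grown in MEM with 10% FBS and 1% glutamine at 5% CO2, seeded at 1.0×10^4 cells. Exposed to compounds at 1–100 µM in medium containing 0.1% DMSO for 24 h at 37 °C. MTT (1 mg/ml) added for 5 h at 37 °C, then DMSO added and absorbance read at 540 nm. Run in triplicate; IC50 determined.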

Another test has as its system Pichia kudriavzevii. Kind of test: Antifungal activity against Candida krusei ATCC 6268 after 48 hrs by browth microdilution assay. The following applies: ATCC 6268, 48 h. Type of test: functional. The gist of the method: (§3)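 Yeast colonies suspended in 0.9% saline and adjusted to McFarland 0.5, then tested by CLSI broth microdilution. Compounds in DMSO, diluted with distilled water to 3.125–100 µg/ml, with DMSO as negative control and nystatin as reference. Incubation at 37 °C, read after 48 h. MIC is the lowest concentration with no visible growth.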

The next test concerns Candida albicans. Kind of test: Antifungal activity against Candida albicans ATCC 90028 after 48 hrs by browth microdilution assay. Type of test: functional. The note with it: ATCC 90028, 48 h. In a few lines: as §3
The next test relates to Candida tropicalis. Kind of test: Antifungal activity against Candida tropicalis ATCC 20336 after 48 hrs by browth microdilution assay. Type of test: functional. The following applies: ATCC 20336, 48 h. The gist of the method:
as §3

The next test has as its system Nakaseomyces glabratus. Kind of test: Antifungal activity against Candida glabrata ATCC 32554 after 48 hrs by browth microdilution assay. Type of test: functional. The note with it: ATCC 32554, 48 h. In a few lines:
as §3

Another test relates to MCF7. Kind of test: Cytotoxicity against human MCF7 after 24 hrs by MTT assay. Type of test: functional, cell-based. The note with it: MCF7, 24 h. The gist of the method: as §2
For test [1], the system named is Staphylococcus epidermidis. Nature of the test: Antibacterial activity against Staphylococcus epidermidis ATCC 12228 after 24 hrs by browth microdilution assay. The class given is functional. The note with it: ATCC 12228, 24 h. In a few lines:
as §1

For test [2], the system named is Staphylococcus aureus (ATCC 25923). Nature of the test: Antibacterial activity against Staphylococcus aureus ATCC 25923 after 24 hrs by browth microdilution assay. The following applies: ATCC 25923, 24 h.
The test system of another test is Staphylococcus aureus. Kind of test: Antibacterial activity against Staphylococcus aureus ATCC 29213 after 24 hrs by browth microdilution assay. Type of test: functional. The following applies: ATCC 29213, 24 h. The gist of the method: as §1
The subject of the next test is Escherichia coli. Nature of the test: microbe, parasite or virus in culture. The note with it: ATCC 25922, 24 h.
The subject of another test is Enterococcus faecalis. Nature of the test: Antibacterial activity against Enterococcus faecalis ATCC 29212 after 24 hrs by browth microdilution assay. Type of test: functional. The note with it: ATCC 29212, 24 h. The gist of the method:
as §1

Take GENTAMICIN: the MIC against Proteus vulgaris was found to be 2 µg/mL; in the test on Enterobacter cloacae, 2 µg/mL; against Pseudomonas aeruginosa, 1 µg/mL.
`O=C(NC(=S)Nc1nc2ccccc2s1)c1ccccc1`: the half-inhibitory concentration (IC50) with HeLa was 57.5 µM; in the test on MCF7, 37.3 µM. The MIC against Pichia kudriavzevii is 50 µg/mL (≈ 160 µM); against Candida albicans, 50 µg/mL (≈ 160 µM); in the test on Candida tropicalis, 50 µg/mL (≈ 160 µM); in the test on Nakaseomyces glabratus, 25 µg/mL (≈ 79.8 µM).
With `O=C(NC(=S)Nc1nc2ccccc2s1)c1ccc([N+](=O)[O-])cc1`, the figures for the half-inhibitory concentration (IC50) in the test on HeLa and in the test on MCF7 were 62.6 µM and 33.8 µM, respectively.
Regarding `CCCC(=O)NC(=S)Nc1nc2ccccc2s1`, the 50% inhibitory concentration (IC50) with HeLa is 56.7 µM; with MCF7, 36.6 µM. For the same molecule, the MIC in the test on Pichia kudriavzevii worked out at 25 µg/mL (≈ 89.5 µM); against Candida albicans it was 20 µg/mL (≈ 71.6 µM); against Candida tropicalis it was 50 µg/mL (≈ 179 µM); with Nakaseomyces glabratus it was 50 µg/mL (≈ 179 µM).
As for `O=C(NC(=S)Nc1nc2cc([N+](=O)[O-])ccc2s1)N1CCOCC1`, the concentration for half-maximal inhibition (IC50) in the test on HeLa was 54.8 µM; in the test on MCF7, 31 µM. The MIC in the test on Pichia kudriavzevii came out at 20 µg/mL (≈ 54.4 µM); in the test with Candida albicans, 15 µg/mL (≈ 40.8 µM); in test [1] it was 10 µg/mL (≈ 27.2 µM); against Candida tropicalis, 5 µg/mL (≈ 13.6 µM); in test [2], 20 µg/mL (≈ 54.4 µM); against Staphylococcus aureus, 25 µg/mL (≈ 68 µM). For the same molecule, the MIC was 20 µg/mL (≈ 54.4 µM) in the test on Proteus vulgaris (ATCC 13315, 24 h); 15 µg/mL (≈ 40.8 µM) with Escherichia coli; 15 µg/mL (≈ 40.8 µM) against Enterobacter cloacae (ATCC 13047, 24 h); 25 µg/mL (≈ 68 µM) in the test with Pseudomonas aeruginosa (ATCC 27853, 24 h); 5 µg/mL (≈ 13.6 µM) in the test on Nakaseomyces glabratus; 10 µg/mL (≈ 27.2 µM) in the test with Enterococcus faecalis.
`CCCC(=O)NC(=S)Nc1nc2cc(Br)ccc2s1`: the half-inhibitory concentration (IC50) in the test on HeLa is 60.2 µM; in the test with MCF7 it was 45.7 µM. For the same molecule, the MIC was determined as 50 µg/mL (≈ 140 µM) in the test with Pichia kudriavzevii; 25 µg/mL (≈ 69.8 µM) in the test on Candida albicans; 50 µg/mL (≈ 140 µM) in test [1]; 50 µg/mL (≈ 140 µM) against Candida tropicalis; 50 µg/mL (≈ 140 µM) against Staphylococcus aureus; 50 µg/mL (≈ 140 µM) with Proteus vulgaris (ATCC 13315, 24 h). Besides, the MIC stood at 50 µg/mL (≈ 140 µM) against Enterobacter cloacae (ATCC 13047, 24 h); 50 µg/mL (≈ 140 µM) in the test with Pseudomonas aeruginosa (ATCC 27853, 24 h); 50 µg/mL (≈ 140 µM) in the test on Nakaseomyces glabratus; 50 µg/mL (≈ 140 µM) against Enterococcus faecalis.
With `Nc1ccc2sc(NC(=S)NC(=O)c3cccs3)nc2c1`, the IC50 worked out at 56.1 µM with HeLa and 28.4 µM in the test with MCF7. Moreover, the MIC against Pichia kudriavzevii worked out at 25 µg/mL (≈ 74.7 µM); against Candida albicans it was 25 µg/mL (≈ 74.7 µM); in the test on Candida tropicalis it was 25 µg/mL (≈ 74.7 µM); with Proteus vulgaris (ATCC 13315, 24 h), 25 µg/mL (≈ 74.7 µM); in the test with Escherichia coli it was 20 µg/mL (≈ 59.8 µM); in the test on Enterobacter cloacae (ATCC 13047, 24 h) it was 50 µg/mL (≈ 149 µM). In addition, the MIC turned out to be 50 µg/mL (≈ 149 µM) in the test on Pseudomonas aeruginosa (ATCC 27853, 24 h) and 20 µg/mL (≈ 59.8 µM) against Nakaseomyces glabratus.
`CCCC(=O)NC(=S)Nc1nc2cc([N+](=O)[O-])ccc2s1`: the MIC worked out at 25 µg/mL (≈ 77.1 µM) against Pichia kudriavzevii; 20 µg/mL (≈ 61.7 µM) against Candida albicans; 50 µg/mL (≈ 154 µM) in [1]; 50 µg/mL (≈ 154 µM) against Candida tropicalis; 50 µg/mL (≈ 154 µM) against Staphylococcus aureus; 20 µg/mL (≈ 61.7 µM) against Proteus vulgaris (ATCC 13315, 24 h). Further, the MIC in the test on Enterobacter cloacae (ATCC 13047, 24 h) worked out at 20 µg/mL (≈ 61.7 µM); in the test on Pseudomonas aeruginosa (ATCC 27853, 24 h) it was 20 µg/mL (≈ 61.7 µM); against Nakaseomyces glabratus, 25 µg/mL (≈ 77.1 µM); against Enterococcus faecalis, 50 µg/mL (≈ 154 µM). In the test on MCF7, the IC50 was more than 100 µM.
With `O=C(NC(=S)Nc1nc2cc(Br)ccc2s1)c1ccc([N+](=O)[O-])cc1`, the concentration for half-maximal inhibition (IC50) in the test on HeLa worked out at 56.5 µM; in the test on MCF7 it was 32.4 µM. The MIC (against Pichia kudriavzevii; in the test with Candida albicans; in [1]; against Candida tropicalis; in test [2]; with Staphylococcus aureus) was 50 µg/mL (≈ 114 µM) in each case. Moreover, the MIC against Nakaseomyces glabratus and with Enterococcus faecalis was 50 µg/mL (≈ 114 µM) each time.

The term IC50 denotes the concentration that inhibits the measured activity by half. High values mean lower potency, low ones higher potency.

The values above are taken from ChEMBL document CHEMBL1157014, “Synthesis, characterization and biological evaluation of some thiourea derivatives bearing benzothiazole moiety as potential antimicrobial and anticancer agents” (Eur J Med Chem, 2010).
